# In PubChem BioAssay:
# Active and inactive are the calls of the source.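 The calls were made as follows, unless noted: active = GFP response above 150% of the DMSO level; inconclusive = fewer than 70 events counted for a yeast strain; inactive = the rest.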
# Assays:
# [1] = hit retest on RPL19A-GFP reporter strain – cell-based, S. cerevisiae, flow cytometry, cherry picks, mother/daughter gates, confirmation (AID 2270;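 active = GFP response below 50% of the DMSO control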); settings: 3 h, at 10 µM, stronger effect = lower value, 100 = same GFP as DMSO wells
# [2] = yeast TOR pathway reporter LAP4-GFP change – cell-based, cherry picks, flow cytometry, mother/daughter gates, confirmation (AID 2271;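 active = GFP response above 150% of the DMSO control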;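 also: ratio of sample to DMSO plate mean so 100% equals DMSO level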); settings: S. cerevisiae LAP4-GFP strain, 3 h, at 10 µM, stronger effect = higher value, 100 means same as DMSO control
# Outline: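 System: GFP-fusion yeast strain; Incubation: compound exposure 3 h at 30 °C, end-over-end rotation; Measured by: GFP by flow cytometry; Read-out: median GFP fluorescence as percent of plate-mean DMSO wells; Medium: synthetic complete (SC) yeast growth medium; Compound: single test-compound dose, 10 µM final; Benchmarks: DMSO-only negative wells, rapamycin 400 ng/mL positive wells.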
# [3] = TOR pathway reporter MEP2-GFP, retest of hits – S. cerevisiae, flow cytometry GFP, cherry picks, confirmation (AID 2272;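 active = GFP response above 150% of the DMSO control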;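 also: ratio of well signal to plate DMSO mean so 100% equals DMSO level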); settings: S. cerevisiae MEP2-GFP strain, 3 h, at 10 µM, stronger effect = higher value
# [4] = yeast AGP1-GFP fluorescence change, single-dose – cell-based, flow cytometry, S. cerevisiae, cherry picks, confirmation (AID 2273);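 also: median GFP channel fluorescence over the whole cell population gate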; settings: S. cerevisiae AGP1-GFP strain, 3 h, at 10 µM
# [5] = TOR pathway CIT2 reporter hit retest – S. cerevisiae, GFP fusion, cherry picks, mother/daughter gates, confirmation (AID 2274); settings: S. cerevisiae CIT2-GFP strain, flow cytometry, 3 h, at 10 µM, stronger effect = higher value
# [6] = measured here: daughter cell gate
# [7] = measured here: mother cell gate
# [8] = measured here: daughter cell gate response
# [9] = measured here: mother cell gate response
Structure (SMILES),GFP response vs DMSO [1],"GFP response vs DMSO [1, 6] [%]","GFP response vs DMSO [1, 7] [%]",GFP response relative to DMSO [2],"GFP response relative to DMSO [2, 8] [%]","GFP response relative to DMSO [2, 9] [%]",GFP response vs DMSO [3],"GFP response, % of DMSO [4]","GFP response, % of DMSO [5]","GFP response, % of DMSO [5, 6] [%]","GFP response, % of DMSO [5, 7] [%]"
CCc1ccc2c(c1)C1(NN=C(c3ccccc3)S1)C(=O)N2 (centres undefined),101% (inactive),99.1,97.7,133% (inactive),125,140,114% (inactive),102% (inactive),94.4% (inactive),99.2,89.5
CCCc1[nH]nc2c1C(c1cccnc1)C(C#N)=C(N)O2 (centres undefined),98.6% (inactive),97.9,99.2,99.2% (inactive),97.6,98.3,96.2% (inactive),103% (inactive),101% (inactive),99.1,99.7
O=C1CCN(S(=O)(=O)c2ccccc2)C2CCCCC12 (centres undefined),98% (inactive),97.8,98.1,102% (inactive),102,100,106% (inactive),100% (inactive),108% (inactive),104,101
COc1cccc(NC(=O)c2ccc3c(c2)CCCC3)c1,101% (inactive),98.4,102,96.2% (inactive),97.2,99.3,97.8% (inactive),90.6% (inactive),103% (inactive),101,102
Cc1ccccc1NC(=O)c1ccccc1O,94% (inactive),92.9,94,106% (inactive),101,108,101% (inactive),93.8% (inactive),100% (inactive),97.4,98.1
CCC(=O)Oc1oc(-c2ccccc2)nc1C=Nc1ccc(C)cc1,103% (inactive),103,103,111% (inactive),113,113,126% (inactive),102% (inactive),108% (inactive),110,109
COC(=O)c1ccccc1NC(=O)c1nc(S(=O)(=O)Cc2ccccc2)ncc1Cl,102% (inactive),101,102,89% (inactive),92.5,92.1,100% (inactive),97.8% (inactive),104% (inactive),101,103
O=C1CC(Sc2nnc(-c3ccccc3O)o2)C(=O)N1c1ccccc1 (centres undefined),95.1% (inactive),98.3,93.1,104% (inactive),101,105,101% (inactive),104% (inactive),106% (inactive),103,106
Cc1ccc(Sc2ncnc3onc(C)c23)cc1,95.4% (inactive),95.7,95.5,117% (inactive),117,117,96.8% (inactive),99% (inactive),105% (inactive),105,102
Cc1ccc(/C=c2\sc3nc(-c4cccs4)nn3c2=O)o1,98.6% (inactive),95.9,95.4,128% (inactive),117,131,163% (inactive),95.4% (inactive),104% (inactive),101,104
Cc1ccc(-c2csc(NC(=O)c3cccc([N+](=O)[O-])c3)n2)cc1,101% (inactive),98.1,97.5,97% (inactive),95.9,97.3,107% (inactive),99.6% (inactive),98.8% (inactive),97.4,93.2
Cc1cc(C)c(OCC(=O)Nc2nc(-c3ccccn3)cs2)c(C)c1,98.6% (inactive),98.3,98.8,121% (inactive),115,126,103% (inactive),95.8% (inactive),92.2% (inactive),95.2,88.8
Cc1cc(N2CCC(C)CC2)n2ncc(-c3ccccc3)c2n1,99.9% (inactive),98.7,100,96.2% (inactive),94.1,98.3,97.8% (inactive),101% (inactive),102% (inactive),99.7,101
Cc1ccc(NC(=O)c2ccc([N+](=O)[O-])o2)cc1C,100% (inactive),104,95.8,128% (inactive),111,127,110% (inactive),99.8% (inactive),100% (inactive),105,96
